The structures appear in SMILES notation.

As a reminder, the inhibition is the relative decrease from the control value, in per cent. The term IC50 denotes the point on the concentration scale where inhibition reaches its midpoint.

Assay [1] has as its target T1, Angiotensin-converting enzyme (Oryctolagus cuniculus) (UniProt P12822).
T1 sequence (whole entry): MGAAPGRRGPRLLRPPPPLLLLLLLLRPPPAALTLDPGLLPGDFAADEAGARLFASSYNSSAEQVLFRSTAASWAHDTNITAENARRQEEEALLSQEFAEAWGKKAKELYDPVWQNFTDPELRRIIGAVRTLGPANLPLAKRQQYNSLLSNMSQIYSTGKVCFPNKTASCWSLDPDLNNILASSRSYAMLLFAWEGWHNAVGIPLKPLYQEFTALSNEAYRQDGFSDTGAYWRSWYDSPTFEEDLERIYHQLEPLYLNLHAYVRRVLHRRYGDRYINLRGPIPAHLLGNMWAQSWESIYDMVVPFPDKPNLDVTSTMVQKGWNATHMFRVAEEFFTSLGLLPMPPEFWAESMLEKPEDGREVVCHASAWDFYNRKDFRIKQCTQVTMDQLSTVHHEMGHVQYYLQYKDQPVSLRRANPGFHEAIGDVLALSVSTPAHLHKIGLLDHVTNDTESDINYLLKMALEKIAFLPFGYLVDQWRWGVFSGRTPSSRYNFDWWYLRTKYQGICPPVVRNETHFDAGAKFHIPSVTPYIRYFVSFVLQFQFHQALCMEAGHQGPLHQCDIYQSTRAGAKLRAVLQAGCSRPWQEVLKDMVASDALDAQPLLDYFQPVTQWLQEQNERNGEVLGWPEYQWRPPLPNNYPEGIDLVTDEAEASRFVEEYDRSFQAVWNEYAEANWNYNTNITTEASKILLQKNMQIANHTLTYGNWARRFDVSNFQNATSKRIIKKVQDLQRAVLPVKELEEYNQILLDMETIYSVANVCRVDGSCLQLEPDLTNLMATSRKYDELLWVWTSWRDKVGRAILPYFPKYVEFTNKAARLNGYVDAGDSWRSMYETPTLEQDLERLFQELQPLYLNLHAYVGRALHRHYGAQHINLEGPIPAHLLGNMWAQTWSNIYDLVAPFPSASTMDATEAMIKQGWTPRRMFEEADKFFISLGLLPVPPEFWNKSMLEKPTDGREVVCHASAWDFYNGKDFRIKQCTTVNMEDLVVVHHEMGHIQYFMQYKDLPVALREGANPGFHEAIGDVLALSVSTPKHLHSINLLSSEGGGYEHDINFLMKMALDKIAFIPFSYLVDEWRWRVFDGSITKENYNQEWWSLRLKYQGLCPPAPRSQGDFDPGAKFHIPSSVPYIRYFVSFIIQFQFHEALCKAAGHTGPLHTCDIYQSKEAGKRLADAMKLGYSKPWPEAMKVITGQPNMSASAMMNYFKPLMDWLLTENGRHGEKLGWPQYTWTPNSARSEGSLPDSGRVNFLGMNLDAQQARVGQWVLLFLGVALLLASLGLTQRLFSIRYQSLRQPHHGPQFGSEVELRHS
Kind of assay: Inhibition of rabbit lung ACE assessed as hydrolysis of hippuryl-histidyl-leucine to hippuric acid and histidyl-leucine at 1 uM after 30 mins relative to control. In outline: (§1)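 Enzyme is the supernatant of rabbit lung acetone powder homogenized in 0.05 M sodium borate pH 8.2 with 0.3 M NaCl and 0.5% Triton X-100 at 4 °C, spun 15,000 rpm for 60 min. Reaction uses borate/NaCl buffer and 5 mM HHL stock, 30 min at 37 °C. Hippuric acid read colorimetrically at 410 nm, in triplicate. % inhibition = 100 − (A_test/A_control)×100. Single-point screen at 1.0 µM; IC₅₀ from plots of % inhibition against serial concentrations.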

The test system of assay [2] is A549. Kind of assay: Cytotoxicity against human A549 cells assessed as cell survival after 24 hrs by MTT assay. In kind it is cell-based. Particulars: A549, 24 h. The method, boiled down:
(§2)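 HEK 293 (normal) and A549 (cancer) cells seeded at 1×10^4 cells/well in DMEM with 10% FBS, grown 24 h at 37 °C under CO₂, then exposed to compounds alongside vehicle control for 24 h. MTT (5 mg/mL, 10 µl) added for 4 h, formazan dissolved in DMSO, absorbance read at 540 nm. Survival relative to control cells; EC₅₀ by probit analysis.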
On the technique in general: Tetrazolium assays rely on reduction of a dye to a coloured formazan, in cell work by metabolically active cells.

The subject of assay [3] is HEK293. Put plainly: Cytotoxicity against HEK293 cells assessed as cell survival after 24 hrs by MTT assay. In kind it is cell-based. Particulars: Homo sapiens, HEK293, 24 h. The method, boiled down:
as §2

Assay [4] addresses T2, Angiotensin-converting enzyme (Oryctolagus cuniculus, UniProt P12822).
T2 sequence (P12822 whole entry): T1 sequence (whole entry)
Put plainly: Inhibition of rabbit lung ACE assessed as hydrolysis of hippuryl-histidyl-leucine to hippuric acid and histidyl-leucine after 30 mins. The method, boiled down: as §1

Assay [5] in a line: Ratio of IC50 for rabbit lung ACE to IC50 for human A549 cells.
Assay [6] is described as follows: Ratio of IC50 for rabbit lung ACE to IC50 for HEK293 cells.

`O=C1[C@@H]2C[C@@H](O)CN2C(=O)c2ccccc2N1Cc1ccc([N+](=O)[O-])c(Cl)c1`: the inhibition in assay [1] came to 28%.

On to `O=C1[C@@H]2C[C@@H](O)CN2C(=O)c2ccccc2N1Cc1cccc(Cl)c1`, for which the inhibition in assay [1] came out at 28%.

Take `O=C(CN1C(=O)[C@@H]2C[C@@H](O)CN2C(=O)c2ccccc21)c1ccc(Br)cc1`: in assay [1], the inhibition came to 28%.

On to `CCOC(=O)[C@H](CCc1ccccc1)N[C@H]1CCc2ccccc2N(CC(=O)O)C1=O` [BENAZEPRIL], for which the IC50 turned out to be 358 µM in assay [2], 301 µM in assay [3] and 0.212 µM in assay [4].

`CCOC(=O)CN1C(=O)[C@@H]2C[C@@H](O)CN2C(=O)c2ccccc21`: the inhibition in assay [1] worked out at 28%.

For `O=C1[C@@H]2C[C@@H](O)CN2C(=O)c2ccccc2N1Cc1cc(F)cc(F)c1`, the inhibition in assay [1] was found to be 28%.

On to `O=C1[C@@H]2C[C@@H](O)CN2C(=O)c2ccccc2N1Cc1cccc(Br)c1`, for which the inhibition in assay [1] was 86%. The IC50 in assay [2] was determined as 400 µM; in assay [3], 398 µM; in assay [4] it was 0.418 µM. The “Ratio IC50” value in assay [5] and in assay [6] was 1000 each time.

`Nc1ccc(CN2C(=O)[C@@H]3C[C@@H](O)CN3C(=O)c3ccccc32)cc1`: the inhibition in assay [1] turned out to be 28%.

Turning to `O=C(O)c1ccc(CN2C(=O)[C@@H]3C[C@@H](O)CN3C(=O)c3ccccc32)cc1`, the inhibition in assay [1] is 28%.

As to `COc1ccc(CN2C(=O)[C@@H]3C[C@@H](O)CN3C(=O)c3ccccc32)cc1`, the inhibition in assay [1] was found to be 28%.

For `O=C1[C@@H]2C[C@@H](O)CN2C(=O)c2ccccc2N1Cc1c(F)c(F)c(F)c(F)c1F`, the inhibition in assay [1] turned out to be 28%.

Regarding `O=C1[C@@H]2C[C@@H](O)CN2C(=O)c2ccccc2N1Cc1ccc(Br)cc1`, in assay [1], the inhibition turned out to be 75%. The IC50 in assay [2] turned out to be 487 µM; in assay [3], 496 µM; in assay [4] it was 0.658 µM. The “Ratio IC50” value in assay [5] and in assay [6] was 1000 each time.

As for `CN1C(=O)[C@@H]2C[C@@H](O)CN2C(=O)c2ccccc21`, the inhibition in assay [1] was 28%.

Consider `COc1cc(CN2C(=O)[C@@H]3C[C@@H](O)CN3C(=O)c3ccccc32)cc(OC)c1OC`, for which the inhibition in assay [1] is 91%. In addition, the IC50 was 419 µM in assay [2], 331 µM in assay [3] and 0.376 µM in assay [4]. Also, the “Ratio IC50” value in assay [5] and in assay [6] was 1000 in each case.

With `COc1cccc(CN2C(=O)[C@@H]3C[C@@H](O)CN3C(=O)c3ccccc32)c1`, the inhibition in assay [1] is 28%.

Consider `O=C1[C@@H]2C[C@@H](O)CN2C(=O)c2ccccc2N1Cc1ccc([N+](=O)[O-])cc1`, for which the inhibition in assay [1] was 28%.

In the case of `CCOC(=O)[C@H](CCc1ccccc1)N[C@@H](C)C(=O)N1[C@H](C(=O)O)C[C@@H]2CCC[C@@H]21` [RAMIPRIL], the IC50 in assay [2] turned out to be 392 µM; in assay [3], 414 µM; in assay [4], 0.253 µM.

On to `O=C(CN1C(=O)[C@@H]2C[C@@H](O)CN2C(=O)c2ccccc21)c1ccc(Cl)cc1`, for which the inhibition in assay [1] was determined as 28%.

Take `O=C1Nc2ccccc2C(=O)N2C[C@H](O)C[C@@H]12`: the inhibition in assay [1] was found to be 57%.

In the case of `NCCCC[C@H](N[C@@H](CCc1ccccc1)C(=O)O)C(=O)N1CCC[C@H]1C(=O)O` [LISINOPRIL ANHYDROUS], the results for the IC50 in assay [2], in assay [3] and in assay [4] were 307 µM, 443 µM and 0.262 µM, respectively.

`O=C1[C@@H]2C[C@@H](O)CN2C(=O)c2ccccc2N1Cc1cccc2c1oc1ccccc12`: the inhibition in assay [1] amounted to 28%.

Turning to `O=C1[C@@H]2C[C@@H](O)CN2C(=O)c2ccccc2N1Cc1ccc(Cl)c(F)c1`, in assay [1], the inhibition worked out at 28%.

With `O=C1[C@@H]2C[C@@H](O)CN2C(=O)c2ccccc2N1Cc1cc(F)cc(F)c1Cl`, in assay [1], the inhibition is 28%.

`CC(=O)CN1C(=O)[C@@H]2C[C@@H](O)CN2C(=O)c2ccccc21`: the inhibition in assay [1] worked out at 28%.

Turning to `O=C1[C@@H]2C[C@@H](O)CN2C(=O)c2ccccc2N1Cc1cc(Br)cs1`, the inhibition in assay [1] amounted to 80%. Besides, the IC50 came out at 361 µM in assay [2], 281 µM in assay [3] and 0.272 µM in assay [4]. Moreover, the “Ratio IC50” value in assay [5] and in assay [6] was 1000 each time.

Take `COC(=O)c1ccc(CN2C(=O)[C@@H]3C[C@@H](O)CN3C(=O)c3ccccc32)cc1`: in assay [1], the inhibition was 28%.

The values are drawn from ChEMBL document CHEMBL2412986, “Design, synthesis and evaluation of novel 2-hydroxypyrrolobenzodiazepine-5,11-dione analogues as potent angiotensin converting enzyme (ACE) inhibitors” (Bioorg Med Chem, 2013).
